Test results published in PubChem BioAssay.
Activity calls are given as the source filed them.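 How the source made its calls: active means viability at or below 30% in both replicate assays; inconclusive means viability at or below 30% in just one of the two assays; inactive means the rest.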

assay: HUVEC growth inhibition – cell-based, human, primary screen (AID 575); settings: HUVEC proliferation, CellTiter-Glo luminescence, 72 h; at 10 µM; stronger effect = lower value;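 further: 100% = median of untreated cell wells with 0.1% DMSO on each plate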
Method in brief: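 material = primary HUVEC, no more than 12 passages | input = 1250 cells per well | controls = vehicle and MePR control wells | measured by = CTG luminescence | times = 72 h compound incubation | format = collagen-coated 384-well format | read-out = % viability vs DMSO wells | doses = single 10 µM dose, 0.1% DMSO, from 5x medium stock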

| SMILES | viability |
| --- | --- |
| CN/C(=C/[N+](=O)[O-])NCCSCc1ccc(CN(C)C)o1 | 87.7% (inactive) |
| CC1Oc2ccccc2N(CC(=O)NCc2cccs2)C1=O (stereo unspecified) | 98.8% (inactive) |
| COCCn1c(C)cc(C(=O)COC(=O)c2ccc(N3CCCC3=O)cc2)c1C | 88.4% (inactive) |
| Cc1ccc(S(=O)(=O)N2CCN(C(=O)N3CCOCC3)C2c2ccc(N(C)C)cc2)cc1 (stereo unspecified) | 96.3% (inactive) |
| C/C(=C\c1ccco1)C1C(C#N)=C(N)OC2=C1C(=O)CC(C)(C)C2 (stereo unspecified) | 108% (inactive) |
| CC(=O)SCC(=O)N=c1sc2cc(F)ccc2n1C | 75.5% (inactive) |
| COCCNC(=O)C(c1ccc(C)o1)N(Cc1cccs1)C(=O)c1snc(C(N)=O)c1N (stereo unspecified) | 86.8% (inactive) |
| c1ccc(-c2oc3ncnc(NCCN4CCOCC4)c3c2-c2ccccc2)cc1 | 58.8% (inactive) |
| CCOC(=O)C1=C(C)Nc2nc(SCC(=O)OC)nn2C1c1cc(F)cc(F)c1 (stereo unspecified) | 75.4% (inactive) |
| Cc1ccc(-c2nnc3c4ccccc4c(C)nn23)cc1S(=O)(=O)N1CCN(C)CC1 | 78.6% (inactive) |
| CCCCCC#CCC#CCC#CCC#CCCCC(=O)O | 66.2% (inactive) |
| CCn1c(SCC(=O)N2CCN(c3ccc(Cl)cc3)CC2)nc2ccccc2c1=O | 77.2% (inactive) |
| O=C(OC1CCc2ccccc2C1=O)c1ccccc1O (stereo unspecified) | 106% (inactive) |
| c1cc2c(cc1Cn1cnnn1)OCO2 | 96.9% (inactive) |
| Cc1cc(C)c(NC(=O)CSc2nnc(-c3ccncc3)n2Cc2ccco2)c(C)c1 | 109% (inactive) |
| CC1CCCCN1C(=O)Cn1nnc(-c2cccnc2)n1 (stereo unspecified) | 97.2% (inactive) |
